The values that follow come from ChEMBL document CHEMBL1240435, “Synthesis of some 3-substituted amino-4,5-tetramethylene thieno[2,3-d][ 1,2,3]-triazin-4(3H)-ones as potential antimicrobial agents” (2010).

Assay [1] deals with Aspergillus niger. As to the kind of experiment: Antifungal activity against Aspergillus niger at 50 ug/ml after 48 hrs by agar cup diffusion method. Type of assay: functional. As to conditions: read-out: IZ.
Assay [2] has as its system Staphylococcus epidermidis. The assay can be described thus: Antibacterial activity against Staphylococcus epidermidis after 24 hrs by tube dilution method. The format is functional.
Assay [3] relates to Salmonella typhi. As to the kind of experiment: Antibacterial activity against Salmonella typhi after 24 hrs by tube dilution method. Type of assay: functional, Salmonella enterica subsp. enterica serovar Typhi. The note with it: Salmonella enterica.
Assay [4] relates to Staphylococcus aureus. As to the kind of experiment: Antibacterial activity against Staphylococcus aureus after 24 hrs by tube dilution method. The format is functional.
Assay [5] has as its system Candida albicans. The assay can be described thus: Antifungal activity against Candida albicans at 50 ug/ml after 48 hrs by agar cup diffusion method. Type of assay: functional. The note with it: read-out: IZ.
Assay [6] deals with Cryptococcus neoformans. The assay can be described thus: Antifungal activity against Cryptococcus neoformans after 48 hrs by tube dilution method. Type of assay: functional.
Assay [7] concerns Candida albicans. The assay can be described thus: Antifungal activity against Candida albicans after 48 hrs by tube dilution method. Type of assay: functional.
In assay [8] the test system is Escherichia coli. As to the kind of experiment: Antibacterial activity against Escherichia coli after 24 hrs by tube dilution method. The format is functional.
Assay [9] has as its system Aspergillus niger. The assay can be described thus: Antifungal activity against Aspergillus niger after 48 hrs by tube dilution method. Type of assay: functional.
Assay [10] deals with Staphylococcus aureus. The assay can be described thus: Antibacterial activity against Staphylococcus aureus at 50 ug/ml after 24 hrs by agar cup diffusion method. The format is functional. As to conditions: read-out: IZ. In short, it runs like this:
(§1)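 Compounds dissolved in DMF. A fresh bacterial subculture in isotonic NaCl was mixed into sterile assay medium at 40–45 °C and poured into Petri dishes. Test solution went into marked wells. Plates stood 5 min, were covered for 1 h, then incubated at 37 °C for 24 h. Inhibition zones were measured as the average of three readings.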

In assay [11] the test system is Escherichia coli. The assay can be described thus: Antibacterial activity against Escherichia coli at 50 ug/ml after 24 hrs by agar cup diffusion method. Type of assay: functional. The note with it: read-out: IZ. In short, it runs like this: as §1
Assay [12] concerns Salmonella typhi. The assay can be described thus: Antibacterial activity against Salmonella typhi at 50 ug/ml after 24 hrs by agar cup diffusion method. The note with it: Salmonella enterica, read-out: IZ. Type of assay: functional, Salmonella enterica subsp. enterica serovar Typhi. In short, it runs like this: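 Agar cup diffusion against an ATCC or IMTECH standard strain. The test compound is dissolved in DMF. A fresh bacterial subculture in isotonic NaCl is mixed into sterile medium at 40–45 °C and poured into plates. Solution is added to marked wells, left 5 min, then covered 1 h. Plates are incubated at 37 °C for 24 h. The inhibition zone is the mean of three readings, with ampicillin as reference.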

Assay [13] deals with Staphylococcus epidermidis. As to the kind of experiment: Antibacterial activity against Staphylococcus epidermidis at 50 ug/ml after 24 hrs by agar cup diffusion method. Type of assay: functional. The note with it: read-out: IZ. The gist of the method:
as §1

Assay [14] relates to Cryptococcus neoformans. As to the kind of experiment: Antifungal activity against Cryptococcus neoformans at 50 ug/ml after 48 hrs by agar cup diffusion method. Type of assay: functional. As to conditions: read-out: IZ.

≈ marks a conversion by molar mass, not a printed value.

As usually defined, the MIC is the lowest concentration that inhibits growth of the organism. Read a low MIC as inhibition by little substance. With `O=c1[nH]nnc2sc3c(c12)CCCC3`, the zone of inhibition at 50 µg/mL in assay [1] came to 4 mm; in assay [5], 3 mm. For the same molecule, the MIC came out at 37.5 µg/mL (≈ 181 µM) in assay [2]; 37.5 µg/mL (≈ 181 µM) in assay [3]; 37.5 µg/mL (≈ 181 µM) in assay [4]; 125 µg/mL (≈ 603 µM) in [6]; 50 µg/mL (≈ 241 µM) in assay [7]; 50 µg/mL (≈ 241 µM) in [8]. Further, in assay [9], it took 37.5 µg/mL (≈ 181 µM) to inhibit growth (MIC).
For `Cn1nnc2sc3c(c2c1=O)CCCC3`, the zone of inhibition at 50 µg/mL in assay [1] was 6 mm; in [10] it was 16 mm; in assay [5], 4 mm; in assay [11], 12 mm; in assay [12] it was 14 mm; in assay [13] it was 18 mm. Moreover, the MIC in assay [2] was 37.5 µg/mL (≈ 169 µM); in assay [3], 37.5 µg/mL (≈ 169 µM); in assay [4] it was 37.5 µg/mL (≈ 169 µM); in assay [6], 125 µg/mL (≈ 565 µM); in [7], 50 µg/mL (≈ 226 µM); in assay [8], 50 µg/mL (≈ 226 µM). The same molecule had an MIC in assay [9] of 37.5 µg/mL (≈ 169 µM).
As for `CCn1nnc2sc3c(c2c1=O)CCCC3`, the zone of inhibition at 50 µg/mL was found to be 6 mm in assay [1]; 18 mm in [10]; 5 mm in assay [5]; 16 mm in [11]; 16 mm in [12]; 16 mm in assay [13]. Also, the minimal inhibitory concentration (MIC) in assay [2] was 37.5 µg/mL (≈ 159 µM); in assay [3] it was 37.5 µg/mL (≈ 159 µM); in assay [4] it was 37.5 µg/mL (≈ 159 µM); in assay [6] it was 125 µg/mL (≈ 531 µM); in assay [7], 50 µg/mL (≈ 212 µM); in assay [8] it was 50 µg/mL (≈ 212 µM). The same molecule yielded an MIC in assay [9] of 37.5 µg/mL (≈ 159 µM).
For `O=c1c2c3c(sc2nnn1-c1ccccc1)CCCC3`, the zone of inhibition at 50 µg/mL was found to be 6 mm in assay [1]; 20 mm in assay [10]; 4 mm in assay [5]; 12 mm in assay [11]; 12 mm in [12]; 17 mm in assay [13]. Moreover, the MIC in [2] was 25 µg/mL (≈ 88.2 µM); in assay [3], 37.5 µg/mL (≈ 132 µM); in assay [4], 25 µg/mL (≈ 88.2 µM); in [6] it was 125 µg/mL (≈ 441 µM); in assay [7], 50 µg/mL (≈ 176 µM); in assay [8] it was 37.5 µg/mL (≈ 132 µM). The minimum inhibitory concentration (MIC) in [9] is 37.5 µg/mL (≈ 132 µM).
Turning to `Cc1ccccc1-n1nnc2sc3c(c2c1=O)CCCC3`, the zone of inhibition at 50 µg/mL turned out to be 6 mm in assay [1]; 20 mm in assay [10]; 4 mm in assay [5]; 14 mm in [11]; 12 mm in [12]; 18 mm in assay [13]. Further, the MIC in assay [2] was 25 µg/mL (≈ 84.1 µM); in assay [3], 25 µg/mL (≈ 84.1 µM); in assay [4], 25 µg/mL (≈ 84.1 µM); in assay [6], 75 µg/mL (≈ 252 µM); in assay [7], 37.5 µg/mL (≈ 126 µM); in assay [8], 37.5 µg/mL (≈ 126 µM). The molecule further showed an MIC in assay [9] of 25 µg/mL (≈ 84.1 µM).
`Cc1cccc(-n2nnc3sc4c(c3c2=O)CCCC4)c1`: the zone of inhibition at 50 µg/mL in assay [1] came to 8 mm; in assay [10] it was 24 mm; in assay [14], 6 mm; in [5], 4 mm; in assay [11] it was 14 mm; in assay [12] it was 14 mm. Also, the zone of inhibition at 50 µg/mL in assay [13] was 20 mm. In addition, the minimal inhibitory concentration (MIC) in assay [2] is 25 µg/mL (≈ 84.1 µM); in [3], 25 µg/mL (≈ 84.1 µM); in [4], 25 µg/mL (≈ 84.1 µM); in [6], 75 µg/mL (≈ 252 µM); in [7] it was 37.5 µg/mL (≈ 126 µM); in assay [8] it was 37.5 µg/mL (≈ 126 µM). The MIC in assay [9] stood at 25 µg/mL (≈ 84.1 µM).
Consider `Cc1ccc(-n2nnc3sc4c(c3c2=O)CCCC4)cc1`, for which the zone of inhibition at 50 µg/mL in assay [1] stood at 8 mm; in assay [10], 28 mm; in assay [14], 5 mm; in assay [5] it was 5 mm; in assay [11], 20 mm; in assay [12], 18 mm. For the same molecule, in [13], the zone of inhibition at 50 µg/mL stood at 28 mm. Moreover, the MIC in assay [2] came to 25 µg/mL (≈ 84.1 µM); in [3], 25 µg/mL (≈ 84.1 µM); in assay [4], 25 µg/mL (≈ 84.1 µM); in assay [6], 75 µg/mL (≈ 252 µM); in [7], 37.5 µg/mL (≈ 126 µM); in assay [8], 37.5 µg/mL (≈ 126 µM). Besides, the MIC in assay [9] worked out at 25 µg/mL (≈ 84.1 µM).
